Bioassay records as filed in PubChem BioAssay.
In the library only some 4.7% were active in any assay of this set; here they are far more common.
VIM-2 inh = VIM-2 metallo-beta-lactamase inhibitors, primary screen, biochemical, epi-absorbance readout, Pseudomonas aeruginosa enzyme; inhibition, % at 5.6 µM; AID 1527, 2009; purified VIM-2, nitrocefin hydrolysis, epi-absorbance fluorescence; hit rate 0.89% among 290,000;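 active = inhibition above the mean of all tested compounds plus 3 SD, cutoff set per screening run, cut at about 7.5% in these data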;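 also: red hydrolysis product quenches plate fluorescence so inhibitors raise well fluorescence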
aSyn UTR inh = MLPCN primary screen, SNCA 5' untranslated region; alpha-synuclein 5'UTR reporter, inhibitor activity; inhibition, % (tested at 7.5 µM); hit rate 0.82% among 300,000; AID 1813, 2009; in the data active = inhibition above about 60%; inconclusive = no clear call, values can overlap the other calls;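 also: H4 neuroglioblastoma cells stably carrying SNCA 5'UTR luciferase fusion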
697 NFkB inh = inhibitors of PMA/ionomycin-induced NF-kB reporter, 697 cells, primary screen, B-cell NF-kB inhibitor project, cell-based, luminescence, uHTS. inhibition, % at 4 µM. AID 435022, 2010. hit rate 0.33% among 330,000. 697 B-cell NF-kB luciferase reporter, 16 h; in the data active = inhibition above about 35%
Jurkat NFkB inh = inhibitors of induced NF-kB luciferase reporter, primary screen, TCR NF-kB activation inhibitor project, cell-based, luminescence, uHTS | Jurkat, PMA/ionomycin-induced NF-kB luciferase reporter | inhibition, % at 4 µM | hit rate 0.53% among 330,000 | AID 435003, 2010; in the data active = inhibition above about 50%
IMP-1 inh = IMP-1 metallo-beta-lactamase inhibitors, primary screen, biochemical, epi-absorbance readout, Pseudomonas aeruginosa enzyme. purified IMP-1, nitrocefin hydrolysis, epi-absorbance fluorescence. hit rate 0.45% among 290,000. inhibition, % at 5.6 µM;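 active = inhibition above the mean plus 3 SD of all compounds in the same screening run, cut at about 4.5% in these data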
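System: Purified IMP-1 | Read-out basis: Percent enzyme inhibition | Controls: IMP-1 with DMSO as 0%, enzyme-free DMSO as 100% | Replicates: One well per compound | Doses: 5.6 µM nominal single concentration | Detection: Epi-absorbance fluorescence, 480 nm excitation, 530 nm emission | Incubation: 25 °C, 15 min preincubation, 25 min reaction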
Mdm2 MdmX PPI = inhibitors of human Mdm2-MdmX association, primary screen, cell-based, luminescence, split luciferase, SaOS-2, uHTS; Protein Mdm4 (Homo sapiens) + E3 ubiquitin-protein ligase Mdm2 (Homo sapiens), …; hit rate 3% among 330,000; inhibition, % at 8 µM; SaOS-2 split-luciferase Mdm2/MdmX complementation;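 active = inhibition of at least 50% at 8 µM in the primary screen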
Mdm2 MdmX conf = Mdm2-MdmX complex disruptors, retested hits, confirmation, luminescence, single concentration; shares compounds with Mdm2 MdmX PPI; Mdm2-MdmX binding, luminescent assay; inhibition, % at 8 µM; hit rate 55% among 10,000; AID 489028, 2010; in the data active = inhibition above about 40%
FLuc counter = full-length luciferase signal inhibition, confirmation, counter-screen for Mdm2/MdmX interaction inhibitor project, cell-based, single concentration, SaOS-2; shares compounds with Mdm2 MdmX PPI; SaOS-2 full-length luciferase counterscreen, luminescence; inhibition, % at 8 µM; hit rate 77% among 6,200; AID 504607, 2011;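 active = mean inhibition at 8 µM reaching about 37%, which flags the compound as non-specific, limit read from the data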;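 also: p53-null SaOS-2 cells with luciferase driven by a doxycycline-inducible promoter; compound on cells about two nights before reading with doxycycline added after day one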
Numbers stand for hits; . = inactive; ? = inconclusive; / = not tested or not shown.

SMILES | VIM-2 inh | aSyn UTR inh | 697 NFkB inh | Jurkat NFkB inh | IMP-1 inh | Mdm2 MdmX PPI | Mdm2 MdmX conf | FLuc counter
O=C1c2ccccc2C(=O)C12OC2c1ccc(Cl)cc1 (configuration not stated) | . | . | . | . | . | 81 | . | /
COc1ccc2[nH]c3nc(SCC(=O)Nc4ccc5c(c4)OCO5)nnc3c2c1 | . | . | . | . | . | 66 | . | /
CC(C)(C)OC(=O)NCCCCCNC(=O)c1nc[nH]c1C(=O)NCc1ccc(CNC(=O)OC(C)(C)C)cc1 | / | / | . | . | / | 54 | . | /
CCc1cccc(NS(=O)(=O)c2c(C)nc3scc(C)n3c2=O)c1 | . | . | . | . | . | . | / | /
CCOCCCNC(=O)/C(C#N)=C/c1ccc([N+](=O)[O-])o1 | . | . | . | . | . | . | / | /
COc1cccc(CNC(=O)C2CCC(CNc3nc(=S)[nH]c4ccccc34)CC2)c1 (configuration not stated) | . | . | . | . | . | 61 | . | /
Cc1cc(C)c(C(=O)COC(=O)Cn2c(C)csc2=O)cc1C | . | . | . | . | . | . | / | /
C/C(=N\NC(=O)c1ccccc1O)C1CC1 | . | . | . | . | . | 52.4 | . | /
CC1=NN(c2nc(-c3ccc(C)cc3)cs2)C(=O)C1N=Nc1ccc2ccccc2c1 (configuration not stated) | . | . | . | . | . | . | / | /
CC(C)c1ccc(NC(=O)C2CCN(S(=O)(=O)c3ccc4c(c3)C(C)(C)C(=O)N4C)CC2)cc1 | . | . | . | . | . | . | / | /
Cc1cc(=O)[nH]c(SCC(=O)NN(c2ccccc2)c2ccccc2)n1 | . | . | . | . | . | . | / | /
CC(=O)c1cccc(NC(=O)c2ccc(NS(C)(=O)=O)cc2)c1 | . | . | . | . | . | . | / | /
ON=C1c2cc(OCCN3CCCCC3)ccc2-c2ccc(OCCN3CCCCC3)cc21 | . | . | . | . | 5.6 | 97 | 70 | 91
Cc1ccc(N(CCC#N)C(=O)CCl)cc1C | . | . | . | . | . | 100 | 100 | 57
O=C(Nc1ccc(F)cc1)Nc1cc(OCC(F)(F)F)cc(OCC(F)(F)F)c1 | . | 86.0 | . | . | . | 89.4 | 90.5 | 52.0
CCCNC(=O)c1ccc(CN2CCc3ccccc3C2)cc1 | . | . | . | . | . | . | / | /
O=C(Nc1cc(S(=O)(=O)N2CCOCC2)ccc1Cl)c1cc([N+](=O)[O-])ccc1Cl | / | / | . | . | / | 97 | 44 | .
Cn1c(CNC(=O)CNC(=O)c2ccc(F)cc2)cc(=O)n(C)c1=O | . | . | . | . | . | . | / | /
O=[N+]([O-])c1ccc(/C=N/Nc2nc(-c3ccccc3)c3cc(Br)ccc3n2)o1 | . | . | . | . | . | . | / | /
CCn1c(NC(C)=O)c(-c2ccccc2Cl)c(=O)c2ccccc21 | . | . | . | . | . | . | / | /
CCOC(=O)N1CCN(C(=O)c2ccc3c(=O)n(-c4ccc(OC)cc4)c(=S)[nH]c3c2)CC1 | . | . | . | . | . | 68.6 | . | /
COc1ccc(N2CCN(C(=O)c3cn(Cc4ccccc4)nc3-c3cccnc3)CC2)cc1 | / | / | . | . | / | . | / | /
COc1cccc(NC(=O)c2ccccc2F)c1 | / | / | . | . | / | . | / | /
CC(C)=C(NC(=O)c1ccccc1)C(=O)NCc1ccccc1 | . | . | . | . | . | . | / | /
CCOc1cccc(C(=O)NC(=S)Nc2ccccc2)c1 | . | . | . | . | . | . | / | /
CN(Cc1ccco1)C(=O)Cn1nc(-c2ccc(Cl)cc2)ccc1=O | . | . | . | . | . | . | / | /
CCOC(=O)C1=C(c2ccccc2)NC(N)=NC1c1ccc(OCc2ccc(Cl)cc2)c(OC)c1 (configuration not stated) | . | . | . | . | . | 100 | 60 | 94
